Data: ChEMBL document CHEMBL3407422, “2-(2-oxo-morpholin-3-yl)-acetamide derivatives as broad-spectrum antifungal agents” (J Med Chem, 2015)
In brackets after ≈: the same amount, converted by molar mass. Activity calls are given as the source filed them. No cut-off for these calls is given here.

Tests used:
[1] = test system: Candida albicans; experiment: Antifungal activity against Candida albicans SC5314 after 24 hrs; format: functional
Procedure, shortened: (§1)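 Overnight YPD cultures diluted in PBS (1/200 for C. albicans, 1/400 for C. glabrata). Cells treated with compound, or 2.5% DMSO as solvent control, for 24 h at 37 °C. CFUs then counted; MFC is the concentration giving 99% killing of the inoculum.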

[2] = test system: Nakaseomyces glabratus; experiment: Antifungal activity against Candida glabrata BG2 after 24 hrs; format: functional; procedure, shortened: as §1
[3] = test system: Aspergillus fumigatus; experiment: Antifungal activity against Aspergillus fumigatus CBS 117202 after 24 hrs by two-fold dilution method; format: functional; conditions: CBS 117202, 24 h
Procedure, shortened: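 Spores at 2×10^4 spores/mL in potato dextrose broth, incubated with a 2-fold compound dilution series for 24 h at 25 °C. Growth read by microspectrophotometry of the liquid cultures. MIC taken as the lowest concentration inhibiting fungal growth.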

[4] = Half life in human plasma; format: ADME, cell-free
[5] = Half life in mouse plasma; format: ADME, cell-free
[6] = test system: Candida albicans; experiment: Antifungal activity against Candida albicans SC5314 infected in BALB/c mouse assessed as reduction in reduction in fungal load in kidney at 10 mg/kg/day, ip for 5 days relative to vehicle-treated control; format: functional, organism-based
Procedure, shortened: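 BALB/c mice given cyclophosphamide 100 mg/kg at 4 days and 24 h before infection and at 3 days after. Infected IV with 2×10^3 SC5314 cells in saline. Dosed IP daily for 5 days from 16 h post-infection, in DMSO/0.5% methylcellulose (5/95). Organs taken on day 7, homogenized and plated on BHI agar (18 h, 37 °C). CFU/g compared with vehicle.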

Row | Compound | MFC99 [1] [µg/mL] | half-life [4] [min] | also measured
1 | CCN1CCOC(=O)C1CC(=O)Nc1ccc(C(C)C)cc1 (stereo unspecified) | 12.5 (≈ 41.1 µM) | 22 | MFC99 [2]: 12.5 µg/mL (≈ 41.1 µM); MIC [3]: 12.5 µg/mL (≈ 41.1 µM); half-life [5]: 32 min
2 | OC(Cn1cncn1)(Cn1cncn1)c1ccc(F)cc1F [FLUCONAZOLE] | >100 |  | Activity [6]: Active
3 | CCN1C[C@@H](c2ccccc2)OC(=O)C1CC(=O)Nc1ccc(C(C)C)cc1 (stereo partly specified) | 12.5 (≈ 32.9 µM) | 31 | 
4 | CCN1C[C@H](c2ccccc2)OC(=O)C1CC(=O)Nc1ccc(C(C)C)cc1 (stereo partly specified) | 12.5 (≈ 32.9 µM) | 49 | 
5 | CCN1C[C@H](C)OC(=O)C1CC(=O)Nc1ccc(C(C)C)cc1 (stereo partly specified) | 12.5 (≈ 39.3 µM) | 57 | 
6 | CCN1CC(C)(C)OC(=O)C1CC(=O)NCc1cccc(Cl)c1 (stereo unspecified) | 6.25 (≈ 18.4 µM) |  | 
7 | CCN(CC)C(=O)CC1C(=O)OC(C)(C)CN1CC (stereo unspecified) | >50 |  | 
8 | CC(C)c1ccc(NC(=O)CC2NCC(C)(C)OC2=O)cc1 (stereo unspecified) | >25 |  | 
